Test results taken from ChEMBL document CHEMBL3525900, “Pharmacokinetics, distribution, and metabolism of [14C]sunitinib in rats, monkeys, and humans” (Drug Metab Dispos, 2012).

How the values were obtained:
[1] = system: Zone of skin; assay: Drug concentration in male Lister Hooded pigmented rat abdomen skin assessed as radioactivity per gram of tissue at 20 mg/kg administered as single dose via gastric gavage measured after 168 hrs by autoradiographic analysis; assay type: ADME, organism-based; design: dose 20 mg/kg, dosed compound name [14C]Sunitinib; conditions: in vivo, po
[2] = system: Kidney; assay: Drug concentration in female albino rat kidney assessed as radioactivity per gram of tissue at 20 mg/kg administered as single dose via gastric gavage measured after 72 hrs by autoradiographic analysis; assay type: ADME, organism-based; design: dose 20 mg/kg, dosed compound name [14C]Sunitinib; conditions: in vivo, po
Outline: (§1)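 Sprague Dawley albino rats, ca 7-8 weeks old, dosed once by gastric gavage with [14C]sunitinib L-malate (15 mg freebase/kg, 100 µCi/kg). One male and one female killed by CO2 at 3, 6, 24, 72 and 168 h. Carcasses frozen in solid CO2/hexane, embedded and cut into 30 µm sagittal sections, then freeze-dried. Radioactivity quantified by whole-body autoradiography against standards by regression, background subtracted.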

[3] = system: Zone of skin; assay: Drug concentration in male Lister Hooded pigmented rat abdomen skin assessed as radioactivity per gram of tissue at 20 mg/kg administered as single dose via gastric gavage measured after 24 hrs by autoradiographic analysis; assay type: ADME, organism-based; design: dose 20 mg/kg, dosed compound name [14C]Sunitinib; conditions: in vivo, po
[4] = system: Cynomolgus monkey; assay: Drug recovery in cage residue of female cynomolgus monkey at 6 mg/kg, po administered as single dose during 0 to 336 hrs by liquid scintillation counting; assay type: ADME, organism-based, Macaca fascicularis; design: dose 6 mg/kg, dosed compound name [14C]Sunitinib, route oral; conditions: in vivo
[5] = system: Stomach; assay: Drug concentration in female albino rat stomach assessed as radioactivity per gram of tissue at 20 mg/kg administered as single dose via gastric gavage measured after 6 hrs by autoradiographic analysis; assay type: ADME, organism-based; design: dose 20 mg/kg, dosed compound name [14C]Sunitinib; conditions: in vivo, po
[6] = system: Adrenal; assay: Drug concentration in female Lister Hooded pigmented rat adrenal assessed as radioactivity per gram of tissue at 20 mg/kg administered as single dose via gastric gavage measured after 72 hrs by autoradiographic analysis; assay type: ADME, organism-based; design: dose 20 mg/kg, dosed compound name [14C]Sunitinib; conditions: in vivo, po
Outline: (§2)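 Lister Hooded (pigmented) rats, ca 7-8 weeks old, acclimated 7 days, given [14C]sunitinib L-malate by gastric gavage at 20 mg/kg (15 mg freebase/kg, 100 µCi/kg). One male and one female killed by CO2 at 24, 72, 168 and 336 h. Carcasses frozen in solid CO2/hexane and embedded in frozen cellulose. 30 µm sagittal cryosections were freeze-dried. Tissue radioactivity measured by quantitative whole-body autoradiography against calibration standards, with background subtracted.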

[7] = system: Rattus norvegicus; assay: Apparent terminal half life as total radioactivity in female Sprague-Dawley rat plasma at 5 mg/kg, iv administered as single dose by LC/MS/MS analysis; assay type: ADME, organism-based; design: dose 5 mg/kg, dosed compound name [14C]Sunitinib, route intravenous; conditions: in vivo
Outline: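 Single dose of [14C]sunitinib L-malate as free base, 50 µCi/kg. IV dose was 5 mg/kg by tail vein in 5 females. Oral dose was 15 mg/kg by gavage in 3 females and 3 males. Total radioactivity was by scintillation counting. […] Cmax was read from raw data, t½ by log-linear regression, AUC by linear trapezoidal rule.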

[8] = system: Brain; assay: Drug concentration in female albino rat brain assessed as radioactivity per gram of tissue at 20 mg/kg administered as single dose via gastric gavage measured after 24 hrs by autoradiographic analysis; assay type: ADME, organism-based; design: dose 20 mg/kg, dosed compound name [14C]Sunitinib; conditions: in vivo, po
Outline: (§3)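 Sprague Dawley (albino) rats, ca 7-8 weeks old, received a single gastric-gavage dose of [14C]sunitinib L-malate at 20 mg/kg (15 mg freebase/kg, 100 µCi/kg). One animal per sex killed by CO2 at 3, 6, 24, 72 and 168 h, then frozen in CO2/hexane. 30 µm sagittal sections were cut and freeze-dried. Radioactivity per gram quantified by whole-body autoradiography using regression against standards. LOQ 0.04–0.06 µg freebase equiv/g.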

[9] = Drug concentration in female albino rat eye assessed as radioactivity per gram of tissue at 20 mg/kg administered as single dose via gastric gavage measured after 24 hrs by autoradiographic analysis; assay type: ADME, organism-based; design: dose 20 mg/kg, dosed compound name [14C]Sunitinib; conditions: in vivo, po; outline: as §1
[10] = Drug concentration in male albino rat brown fat assessed as radioactivity per gram of tissue at 20 mg/kg administered as single dose via gastric gavage measured after 3 hrs by autoradiographic analysis; assay type: ADME, organism-based, Brown adipose tissue; design: dose 20 mg/kg, dosed compound name [14C]Sunitinib; conditions: in vivo, po
[11] = system: Zone of skin; assay: Drug concentration in female Lister Hooded pigmented rat abdomen skin assessed as radioactivity per gram of tissue at 20 mg/kg administered as single dose via gastric gavage measured after 168 hrs by autoradiographic analysis; assay type: ADME, organism-based; design: dose 20 mg/kg, dosed compound name [14C]Sunitinib; conditions: in vivo, po
Outline: (§4)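 Pigmented Lister Hooded rats, 7-8 weeks old, received [14C]sunitinib L-malate by gavage at 20 mg/kg (15 mg freebase/kg, 100 µCi/kg). One rat per sex was killed by CO2 at each of 24, 72, 168 and 336 h. Carcasses were frozen in solid CO2/hexane and cut into 30 µm sagittal sections, then freeze-dried. Tissue radioactivity was quantified by whole-body autoradiography calibrated against standards by regression (LOQ 0.04–0.06 µg eq/g).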

[12] = system: Liver; assay: Drug concentration in female albino rat liver assessed as radioactivity per gram of tissue at 20 mg/kg administered as single dose via gastric gavage measured after 6 hrs by autoradiographic analysis; assay type: ADME, organism-based; design: dose 20 mg/kg, dosed compound name [14C]Sunitinib; conditions: in vivo, po; outline: as §1
[13] = Drug concentration in male Lister Hooded pigmented rat lachrymal gland assessed as radioactivity per gram of tissue at 20 mg/kg administered as single dose via gastric gavage measured after 168 hrs by autoradiographic analysis; assay type: ADME, organism-based; design: dose 20 mg/kg, dosed compound name [14C]Sunitinib; conditions: in vivo, po
[14] = system: Heart; assay: Drug concentration in female albino rat heart assessed as radioactivity per gram of tissue at 20 mg/kg administered as single dose via gastric gavage measured after 3 hrs by autoradiographic analysis; assay type: ADME, organism-based; design: dose 20 mg/kg, dosed compound name [14C]Sunitinib; conditions: in vivo, po; outline: as §1
[15] = Drug concentration in male Lister Hooded pigmented rat uveal tract assessed as radioactivity per gram of tissue at 20 mg/kg administered as single dose via gastric gavage measured after 72 hrs by autoradiographic analysis; assay type: ADME, organism-based; design: dose 20 mg/kg, dosed compound name [14C]Sunitinib; conditions: in vivo, po
[16] = system: Homo sapiens; assay: Apparent oral clearance as total radioactivity in human plasma at 50 mg, po administered as single dose measured up to 24 hrs by LC/MS/MS analysis; assay type: ADME, organism-based; design: dosed compound name [14C]Sunitinib; conditions: in vivo
[17] = system: Thymus; assay: Drug concentration in male Lister Hooded pigmented rat thymus assessed as radioactivity per gram of tissue at 20 mg/kg administered as single dose via gastric gavage measured after 168 hrs by autoradiographic analysis; assay type: ADME, organism-based; design: dose 20 mg/kg, dosed compound name [14C]Sunitinib; conditions: in vivo, po
[18] = system: Stomach; assay: Drug concentration in female albino rat stomach assessed as radioactivity per gram of tissue at 20 mg/kg administered as single dose via gastric gavage measured after 3 hrs by autoradiographic analysis; assay type: ADME, organism-based; design: dose 20 mg/kg, dosed compound name [14C]Sunitinib; conditions: in vivo, po
[19] = Drug recovery in urine of female Sprague-Dawley rat at 15 mg/kg, po administered as single dose during 0 to 72 hrs by liquid scintillation counting; assay type: ADME, organism-based; design: dose 15 mg/kg, dosed compound name [14C]Sunitinib, route oral; conditions: in vivo
[20] = system: Homo sapiens; assay: Total drug recovery in human at 50 mg, po administered as single dose during 0 to 504 hrs by liquid scintillation counting; assay type: ADME, organism-based; design: dosed compound name [14C]Sunitinib; conditions: in vivo
[21] = system: Stomach; assay: Drug concentration in female Lister Hooded pigmented rat stomach assessed as radioactivity per gram of tissue at 20 mg/kg administered as single dose via gastric gavage measured after 24 hrs by autoradiographic analysis; assay type: ADME, organism-based; design: dose 20 mg/kg, dosed compound name [14C]Sunitinib; conditions: in vivo, po; outline: as §2
[22] = system: Liver; assay: Drug concentration in female albino rat liver assessed as radioactivity per gram of tissue at 20 mg/kg administered as single dose via gastric gavage measured after 3 hrs by autoradiographic analysis; assay type: ADME, organism-based; design: dose 20 mg/kg, dosed compound name [14C]Sunitinib; conditions: in vivo, po; outline: as §1
[23] = system: Cynomolgus monkey; assay: Drug recovery in cage residue of male cynomolgus monkey at 6 mg/kg, po administered as single dose during 0 to 336 hrs by liquid scintillation counting; assay type: ADME, organism-based, Macaca fascicularis; design: dose 6 mg/kg, dosed compound name [14C]Sunitinib, route oral; conditions: in vivo
[24] = system: Zone of skin; assay: Drug concentration in female Lister Hooded pigmented rat abdomen skin assessed as radioactivity per gram of tissue at 20 mg/kg administered as single dose via gastric gavage measured after 72 hrs by autoradiographic analysis; assay type: ADME, organism-based; design: dose 20 mg/kg, dosed compound name [14C]Sunitinib; conditions: in vivo, po; outline: as §4
[25] = system: Adrenal; assay: Drug concentration in female albino rat adrenal assessed as radioactivity per gram of tissue at 20 mg/kg administered as single dose via gastric gavage measured after 6 hrs by autoradiographic analysis; assay type: ADME, organism-based; design: dose 20 mg/kg, dosed compound name [14C]Sunitinib; conditions: in vivo, po; outline: as §3
[26] = system: Cynomolgus monkey; assay: Terminal half life as total radioactivity in male cynomolgus monkey plasma at 6 mg/kg, po administered as single dose by LC/MS/MS analysis; assay type: ADME, organism-based, Macaca fascicularis; design: dose 6 mg/kg, dosed compound name [14C]Sunitinib, route oral; conditions: in vivo

CCN(CC)CCNC(=O)c1c(C)[nH]c(/[14CH]=C2\C(=O)Nc3ccc(F)cc32)c1C.O=C(O)C[C@H](O)C(=O)O
Radiolabel recovery [1]: 0.58 ugequiv
Radiolabel recovery [2]: 0.39 ugequiv
Radiolabel recovery [3]: 5.57 ugequiv
Radiolabel recovery [4]: 0.6%
Radiolabel recovery [5]: 8.54 ugequiv
Radiolabel recovery [6]: 1.57 ugequiv
t1/2 lambda z [7]: 10.3 h
Radiolabel recovery [8]: 0.07 ugequiv
Radiolabel recovery [9]: 0.43 ugequiv
Radiolabel recovery [10]: 8.47 ugequiv
Radiolabel recovery [11]: 0.17 ugequiv
Radiolabel recovery [12]: 15.16 ugequiv
Radiolabel recovery [13]: 0.06 ugequiv
Radiolabel recovery [14]: 7.31 ugequiv
Radiolabel recovery [15]: 147.37 ugequiv
CL/F [16]: 23.5 L/h
Radiolabel recovery [17]: 0.06 ugequiv
Radiolabel recovery [18]: 15.45 ugequiv
Radiolabel recovery [19]: 9.3%
Radiolabel recovery [20]: 77%
Radiolabel recovery [21]: 0.64 ugequiv
Radiolabel recovery [22]: 19.89 ugequiv
Radiolabel recovery [23]: 1.9%
Radiolabel recovery [24]: 0.26 ugequiv
Radiolabel recovery [25]: 26.74 ugequiv
beta t1/2 [26]: 222 h
